# Source: ChEMBL document CHEMBL1649159, “A redox basis for metronidazole resistance in Helicobacter pylori” (Antimicrob Agents Chemother, 2009)
# Experiments:
# [1] = Drug activation in metronidazole-susceptible Helicobacter pylori 10593/2 lysate
# [2] = Drug activation in metronidazole-susceptible Helicobacter pylori CAS 015 J0 lysate
# [3] = Drug activation in metronidazole-susceptible Helicobacter pylori HER 126 V1 lysate
# [4] = Drug activation in metronidazole-resistant Helicobacter pylori RIG 117 J56 lysate
# [5] = Drug activation in metronidazole-resistant Helicobacter pylori HER 126 V4 lysate
# [6] = Drug activation in metronidazole-resistant Helicobacter pylori CAS 015 J56 lysate harboring rdxA L132stop and frxA L39stop mutant genes; type: organism-based
# [7] = Drug activation in metronidazole-susceptible Helicobacter pylori RIG 117 J0 lysate
# [8] = Drug activation in metronidazole-resistant Helicobacter pylori 10593a/2 lysate
# [9] = tested on: Helicobacter pylori; assay: Prodrug activation in Helicobacter pylori HER 126 V1 lysate assessed as compound reduction under argonized aerobic condition per mg of protein
# Method in brief: (§1)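 Metronidazole reduction was measured in lysate suspensions with Mtr and NADH as substrates. Cells were grown at 37°C either aerobically (5% CO2 in air) or microaerobically (5% CO2, 5% O2, 90% N2). Lysate samples were either argon-treated to displace oxygen or left untreated. Rates were expressed per mg protein, with protein determined by the bicinchoninic acid method.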
# [10] = tested on: Helicobacter pylori; assay: Antimicrobial activity against Helicobacter pylori RIG 117 J0 by Etest; type: functional
# Method in brief: (§2)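 Etest MIC determination, repeated in triplicate. Strains were grown at 37°C, either aerobically (5% CO2 in air) or microaerobically (5% CO2, 5% O2, 90% N2). Strains were classed as susceptible or resistant using a resistance threshold of 8 µg ml–1, following clinical practice.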
# [11] = tested on: Helicobacter pylori; assay: Prodrug activation in Helicobacter pylori HER 126 V1 lysate assessed as compound reduction under oxygenated aerobic condition per mg of protein; details: in vivo; method in brief: as §1
# [12] = tested on: Helicobacter pylori; assay: Prodrug activation in Helicobacter pylori 10593/2 lysate assessed as compound reduction under argonized aerobic condition per mg of protein; method in brief: as §1
# [13] = tested on: Helicobacter pylori; assay: Antimicrobial activity against compound-resistant Helicobacter pylori RIG 117 J56 harboring rdxA R16C and frxA A40stop mutant genes by Etest; type: functional
# Method in brief: (§3)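 Metronidazole susceptibility by Etest, repeated in triplicate, on clinical matched-pair isolates collected after failed metronidazole treatment. Strains were grown at 37°C either microaerobically (5% CO2, 5% O2, 90% N2) or aerobically (5% CO2 in air). Isolates were called resistant above a threshold of 8 µg ml–1.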
# [14] = tested on: Helicobacter pylori; assay: Prodrug activation in Helicobacter pylori 10593/2 lysate assessed as compound reduction under oxygenated microaerobic condition per mg of protein
# Method in brief: (§4)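 Lysates of H. pylori strains grown at 37°C, either aerobically (5% CO2 in air) or microaerobically (5% CO2, 5% O2, 90% N2), with Mtr and NADH as substrates for reduction activity. Some lysate samples were argon-treated to displace oxygen. Protein content was measured by bicinchoninic acid microtiter assay.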
# [15] = tested on: Helicobacter pylori; assay: Prodrug activation in Helicobacter pylori CAS 015 J0 lysate assessed as compound reduction under argonized aerobic condition per mg of protein; method in brief: as §1
# [16] = tested on: Helicobacter pylori; assay: Prodrug activation in compound-resistant Helicobacter pylori 10593a/2 lysate harboring rdxA C177stop mutant gene assessed as compound reduction under oxygenated aerobic condition per mg of protein; method in brief: as §4
# [17] = tested on: Helicobacter pylori; assay: Prodrug activation in Helicobacter pylori RIG 117 J0 lysate assessed as compound reduction under oxygenated aerobic condition per mg of protein; details: in vivo; method in brief: as §1
# [18] = tested on: Helicobacter pylori; assay: Antimicrobial activity against compound-resistant Helicobacter pylori 10593a/2 harboring rdxA C177stop mutant gene by Etest; type: functional; method in brief: as §3
# [19] = tested on: Helicobacter pylori; assay: Prodrug activation in Helicobacter pylori HER 126 V1 lysate assessed as compound reduction under argonized microaerobic condition per mg of protein; method in brief: as §4
# [20] = tested on: Helicobacter pylori; assay: Prodrug activation in compound-resistant Helicobacter pylori CAS 015 J56 lysate harboring rdxA L132stop and frxA L39stop mutant genes assessed as compound reduction under oxygenated microaerobic condition per mg of protein; method in brief: as §4
# [21] = tested on: Helicobacter pylori; assay: Prodrug activation in Helicobacter pylori CAS 015 J0 lysate assessed as compound reduction under oxygenated microaerobic condition per mg of protein; method in brief: as §4
# [22] = tested on: Helicobacter pylori; assay: Prodrug activation in Helicobacter pylori RIG 117 J0 lysate assessed as compound reduction under argonized aerobic condition per mg of protein; details: in vivo; method in brief: as §1
# [23] = tested on: Helicobacter pylori; assay: Prodrug activation in compound-resistant Helicobacter pylori HER 126 V4 lysate assessed as compound reduction under oxygenated microaerobic condition per mg of protein; details: in vivo; method in brief: as §4
# [24] = tested on: Helicobacter pylori; assay: Antimicrobial activity against Helicobacter pylori 10593/2 by Etest; type: functional; method in brief: as §3
# [25] = tested on: Helicobacter pylori; assay: Prodrug activation in Helicobacter pylori CAS 015 J0 lysate assessed as compound reduction under oxygenated aerobic condition per mg of protein; method in brief: as §4
# [26] = tested on: Helicobacter pylori; assay: Prodrug activation in compound-resistant Helicobacter pylori 10593a/2 lysate harboring rdxA C177stop mutant gene assessed as compound reduction under argonized microaerobic condition per mg of protein; method in brief: as §4
# [27] = tested on: Helicobacter pylori; assay: Antimicrobial activity against Helicobacter pylori CAS 015 J0 by Etest; type: functional; method in brief: as §2
# [28] = tested on: Helicobacter pylori; assay: Prodrug activation in compound-resistant Helicobacter pylori CAS 015 J56 lysate harboring rdxA L132stop and frxA L39stop mutant genes assessed as compound reduction under oxygenated aerobic condition per mg of protein; method in brief: as §4
# [29] = tested on: Helicobacter pylori; assay: Prodrug activation in Helicobacter pylori 10593/2 lysate assessed as compound reduction under argonized microaerobic condition per mg of protein; method in brief: as §1
# [30] = tested on: Helicobacter pylori; assay: Prodrug activation in compound-resistant Helicobacter pylori HER 126 V4 lysate assessed as compound reduction under argonized microaerobic condition per mg of protein; method in brief: as §4
# [31] = tested on: Helicobacter pylori; assay: Prodrug activation in Helicobacter pylori CAS 015 J0 lysate assessed as compound reduction under argonized microaerobic condition per mg of protein; method in brief: as §1
# [32] = tested on: Helicobacter pylori; assay: Prodrug activation in Helicobacter pylori 10593a/2 lysate harboring rdxA C177stop mutant gene assessed as compound reduction under oxygenated microaerobic condition per mg of protein; method in brief: as §4
# [33] = tested on: Helicobacter pylori; assay: Prodrug activation in Helicobacter pylori HER 126 V1 lysate assessed as compound reduction under oxygenated microaerobic condition per mg of protein; details: in vivo; method in brief: as §1
# [34] = tested on: Helicobacter pylori; assay: Prodrug activation in Helicobacter pylori 10593/2 lysate assessed as compound reduction under oxygenated aerobic condition per mg of protein; method in brief: as §4
# [35] = tested on: Helicobacter pylori; assay: Antimicrobial activity against compound-resistant Helicobacter pylori CAS 015 J56 harboring rdxA L132stop and frxA L39stop mutant genes by Etest; type: functional; method in brief: as §3
# [36] = tested on: Helicobacter pylori; assay: Prodrug activation in Helicobacter pylori RIG 117 J0 lysate assessed as compound reduction under oxygenated microaerobic condition per mg of protein; method in brief: as §4
# [37] = tested on: Helicobacter pylori; assay: Antimicrobial activity against compound-resistant Helicobacter pylori HER 126 V4 by Etest; type: functional; method in brief: as §3
# [38] = tested on: Helicobacter pylori; assay: Antimicrobial activity against Helicobacter pylori HER 126 V1 by Etest; type: functional; method in brief: as §3
# [39] = tested on: Helicobacter pylori; assay: Prodrug activation in compound-resistant Helicobacter pylori RIG 117 J56 lysate harboring rdxA R16C and frxA A40stop mutant genes assessed as compound reduction under oxygenated microaerobic condition per mg of protein; type: organism-based; details: in vivo; method in brief: as §4
# [40] = tested on: Helicobacter pylori; assay: Prodrug activation in Helicobacter pylori RIG 117 J0 lysate assessed as compound reduction under argonized microaerobic condition per mg of protein; method in brief: as §1
smiles,measurement,setting,value
NC(=O)N/N=C/c1ccc([N+](=O)[O-])o1 [NITROFURAZONE],Km,[1],2.8 µM
same,Km,[2],8.8 µM
same,Km,[3],13.1 µM
same,Km,[4],8.5 µM
same,Km,[5],6.8 µM
same,Km,[6],3.3 µM
same,Km,[7],8.1 µM
same,Km,[8],6 µM
Cc1ncc([N+](=O)[O-])n1CCO [METRONIDAZOLE],Activity,[9],25 nmol/min
same,MIC,[10],4 µg/mL
same,Activity,[11],22 nmol/min
same,Activity,[12],36 nmol/min
same,MIC,[13],32 µg/mL
same,Activity,[14],14 nmol/min
same,Activity,[15],31 nmol/min
same,Activity,[16],10 nmol/min
same,Activity,[17],27 nmol/min
same,MIC,[18],64 µg/mL
same,Activity,[19],20 nmol/min
same,Activity,[20],9 nmol/min
same,Activity,[21],15 nmol/min
same,Activity,[22],33 nmol/min
same,Activity,[23],10 nmol/min
same,MIC,[24],2 µg/mL
same,Activity,[25],18 nmol/min
same,Activity,[26],13 nmol/min
same,MIC,[27],4 µg/mL
same,Activity,[28],13 nmol/min
same,Activity,[29],32 nmol/min
same,Activity,[30],11 nmol/min
same,Activity,[31],29 nmol/min
same,Activity,[32],9 nmol/min
same,Activity,[33],18 nmol/min
same,Activity,[34],16 nmol/min
same,MIC,[35],32 µg/mL
same,Activity,[36],19 nmol/min
same,MIC,[37],64 µg/mL
same,MIC,[38],2 µg/mL
same,Activity,[39],13 nmol/min
same,Activity,[40],32 nmol/min
Cc1cc2nc3c(=O)[nH]c(=O)nc-3n(C[C@H](O)[C@H](O)[C@H](O)COP(=O)(O)OP(=O)(O)OC[C@H]3O[C@@H](n4cnc5c(N)ncnc54)[C@H](O)[C@@H]3O)c2cc1C [FLAVIN ADENIN DINUCLEOTIDE],Km,[1],2.1 µM
same,Km,[2],2.4 µM
same,Km,[3],6 µM
same,Km,[4],11 µM
same,Km,[5],17 µM
same,Km,[6],24 µM
same,Km,[7],95 µM
same,Km,[8],5 µM
